≈ marks a conversion by molar mass, not a printed value. Starred links: 1 amine or outer side, 2 acyl side, 3 side chain; linkers in the order of their positions; H or OH if unused. Positions of bridges follow the written chain, without caps; N, C: chain ends. Non-standard residues stand in square brackets, D forms with d. Residues, ends and D or L forms follow the SMILES beside them. *: point of attachment. hTyr(3S-OH,4S-OH,3'-OSO3H) = N[C@H](C(=O)O)[C@H](O)[C@@H](O)c1ccc(O)c(OS(=O)(=O)O)c1; Orn(4R-OH,5R-OH) = O=C([C@H](C[C@@H](O)[C@@H](O)N[*:3])N[*:1])[*:2]; Pro(3S-OH,4S-Me) = C[C@H]1CN[C@H](C(=O)O)[C@H]1O; X1 = CCCCCOc1ccc(-c2cc(-c3ccc(C(=O)*)cc3)no2)cc1; Gln(3R-OH) = NC(=O)C[C@@H](O)[C@H](N)C(=O)O; Hyp = O=C(O)[C@@H]1C[C@@H](O)CN1
Tests used:
Type in all cases: functional
[1] = system: Candida dubliniensis; test: Antifungal activity against Candida dubliniensis FMR 10032 infected in OF1 mouse assessed as fungal count in kidney at 1 mg/kg/day, iv […]
In short: (§1)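 Immunocompetent male OF1 mice, 10 per group, were challenged i.v. with 1.5 × 10^7 CFU. Drug was given i.v. once daily at 1 or 10 mg/kg for 3 days, starting 24 h post-challenge; controls were untreated. Mice were killed 1 day after the last dose. Kidneys and spleen were homogenized in saline, serial 10-fold dilutions were plated on Sabouraud agar at 35°C for 3 days, and mean log10 CFU was reported.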

[2] = system: Candida dubliniensis; test: Antifungal activity against Candida dubliniensis FMR 10034 infected in OF1 mouse assessed as fungal count in kidney at 10 mg/kg/day, iv […]; in short: as §1
[3] = system: Candida dubliniensis; test: Antifungal activity against Candida dubliniensis 10035 after 24 hrs; conditions: Candida dubliniensis, 10035, 24 h
In short: (§2)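 CLSI M27-A3 broth microdilution. Yeast inoculum was adjusted with a hemocytometer. MIC was read at 24 h or 48 h as the lowest concentration giving 50% growth inhibition.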

[4] = system: Candida dubliniensis; test: Antifungal activity against Candida dubliniensis FMR 10034 infected in OF1 mouse assessed as fungal count in spleen at 10 mg/kg/day, iv […]; in short: as §1
[5] = system: Candida dubliniensis; test: Antifungal activity against Candida dubliniensis 10032 after 48 hrs; conditions: Candida dubliniensis, 10032, 48 h; in short: as §2
[6] = system: Candida dubliniensis; test: Antifungal activity against Candida dubliniensis 9456 after 48 hrs; conditions: Candida dubliniensis, 9456, 48 h; in short: as §2
[7] = system: Candida dubliniensis; test: Antifungal activity against Candida dubliniensis FMR 10034 infected in immunosuppressed OF1 mouse assessed as fungal count in spleen at 1 mg/kg/day, iv […]
In short: (§3)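 Male OF1 mice, 10 per group, were immunosuppressed on infection day with cyclophosphamide 200 mg/kg i.p. plus 5-fluorouracil 150 mg/kg i.v., then challenged i.v. with 1.5 × 10^5 CFU. Drug was given at 1 mg/kg i.v. once daily for 5 days, starting 24 h after challenge. One day after treatment ended, kidney and spleen homogenates were plated in 10-fold dilutions on Sabouraud agar (35°C, 3 days) and mean log10 CFU was reported.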

[8] = system: Candida dubliniensis; test: Antifungal activity against Candida dubliniensis 10035 after 48 hrs; conditions: Candida dubliniensis, 10035, 48 h; in short: as §2
[9] = system: Candida dubliniensis; test: Antifungal activity against Candida dubliniensis 10033 after 48 hrs; conditions: Candida dubliniensis, 10033, 48 h; in short: as §2
[10] = system: Candida dubliniensis; test: Antifungal activity against Candida dubliniensis 10034 by hemocytometry
In short: (§4)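 Minimal fungicidal concentration from the broth dilution test, defined as the lowest drug level giving ≥99.9% reduction in CFU/ml. Inocula were adjusted by hemocytometer.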

[11] = system: Candida dubliniensis; test: Antifungal activity against Candida dubliniensis FMR 10032 infected in immunosuppressed OF1 mouse assessed as fungal count in kidney at 1 mg/kg/day, iv […]; in short: as §3
[12] = system: Candida dubliniensis; test: Antifungal activity against Candida dubliniensis FMR 10032 infected in immunosuppressed OF1 mouse assessed as fungal count in spleen at 1 mg/kg/day, iv […]; in short: as §3
[13] = system: Candida dubliniensis; test: Antifungal activity against Candida dubliniensis 10031 after 24 hrs; conditions: Candida dubliniensis, 10031, 24 h; in short: as §2
[14] = system: Candida dubliniensis; test: Antifungal activity against Candida dubliniensis 10034 assessed as compound concentration at which paradoxical growth of observed after 48 hrs
In short: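 In the same broth dilution (CLSI M27-A3) tests, read at 24 or 48 h, this is the range of drug concentrations over which paradoxical growth appeared. It was not set when growth occurred across the whole tested range (trailing).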

[15] = system: Candida dubliniensis; test: Antifungal activity against Candida dubliniensis FMR 10032 infected in OF1 mouse assessed as fungal count in spleen at 10 mg/kg/day, iv […]; in short: as §1
[16] = system: Candida dubliniensis; test: Antifungal activity against Candida dubliniensis FMR 10032 infected in OF1 mouse assessed as fungal count in spleen at 1 mg/kg/day, iv […]; in short: as §1
[17] = system: Candida dubliniensis; test: Antifungal activity against Candida dubliniensis 10033 by hemocytometry; in short: as §4
[18] = system: Candida dubliniensis; test: Antifungal activity against Candida dubliniensis FMR 10034 infected in OF1 mouse assessed as fungal count in spleen at 1 mg/kg/day, iv […]; in short: as §1
[19] = system: Candida dubliniensis; test: Antifungal activity against Candida dubliniensis 10031 after 48 hrs; conditions: Candida dubliniensis, 10031, 48 h; in short: as §2
[20] = system: Candida dubliniensis; test: Antifungal activity against Candida dubliniensis 9456 after 24 hrs; conditions: Candida dubliniensis, 9456, 24 h; in short: as §2
[21] = system: Candida dubliniensis; test: Antifungal activity against Candida dubliniensis 10034 after 24 hrs; conditions: Candida dubliniensis, 10034, 24 h; in short: as §2
[22] = system: Candida dubliniensis; test: Antifungal activity against Candida dubliniensis 10031 by hemocytometry; in short: as §4
[23] = system: Candida dubliniensis; test: Antifungal activity against Candida dubliniensis 10034 after 48 hrs; conditions: Candida dubliniensis, 10034, 48 h; in short: as §2
[24] = system: Candida dubliniensis; test: Antifungal activity against Candida dubliniensis FMR 10034 infected in OF1 mouse assessed as fungal count in kidney at 1 mg/kg/day, iv […]; in short: as §1
[25] = system: Candida dubliniensis; test: Antifungal activity against Candida dubliniensis 9453 after 24 hrs; conditions: Candida dubliniensis, 9453, 24 h; in short: as §2
[26] = system: Candida dubliniensis; test: Antifungal activity against Candida dubliniensis 9453 by hemocytometry; in short: as §4
[27] = system: Candida dubliniensis; test: Antifungal activity against Candida dubliniensis 9453 after 48 hrs; conditions: Candida dubliniensis, 9453, 48 h; in short: as §2
[28] = system: Candida dubliniensis; test: Antifungal activity against Candida dubliniensis FMR 10034 infected in immunosuppressed OF1 mouse assessed as fungal count in kidney at 1 mg/kg/day, iv […]; in short: as §3
[29] = system: Candida dubliniensis; test: Antifungal activity against Candida dubliniensis FMR 10032 infected in OF1 mouse assessed as fungal count in kidney at 10 mg/kg/day, iv […]; in short: as §1
[30] = system: Candida dubliniensis; test: Antifungal activity against Candida dubliniensis 10032 after 24 hrs; conditions: Candida dubliniensis, 10032, 24 h; in short: as §2
[31] = system: Candida dubliniensis; test: Antifungal activity against Candida dubliniensis 10032 by hemocytometry; in short: as §4
[32] = system: Candida dubliniensis; test: Antifungal activity against Candida dubliniensis 9456 by hemocytometry; in short: as §4
[33] = system: Candida dubliniensis; test: Antifungal activity against Candida dubliniensis 10033 after 24 hrs; conditions: Candida dubliniensis, 10033, 24 h; in short: as §2

MIC50 [3]: 0.03 µg/mL (≈ 0.0236 µM) | MIC50 [5]: 0.125 µg/mL (≈ 0.0984 µM) | MIC50 [6]: 0.125 µg/mL (≈ 0.0984 µM) | MIC50 [8]: 0.03 µg/mL (≈ 0.0236 µM) | MIC50 [9]: 0.25 µg/mL (≈ 0.197 µM) | MIC50 [13]: 0.125 µg/mL (≈ 0.0984 µM) | MIC50 [19]: 0.125 µg/mL (≈ 0.0984 µM) | MIC50 [20]: 0.06 µg/mL (≈ 0.0472 µM) | MIC50 [21]: 0.06 µg/mL (≈ 0.0472 µM) | MIC50 [23]: 0.125 µg/mL (≈ 0.0984 µM) | MIC50 [25]: 0.125 µg/mL (≈ 0.0984 µM) | MIC50 [27]: 0.125 µg/mL (≈ 0.0984 µM) | MIC50 [30]: < 0.03 µg/mL | MIC50 [33]: 0.125 µg/mL (≈ 0.0984 µM)
Structure (SMILES): CCCCCOc1ccc(-c2cc(-c3ccc(C(=O)N[C@H]4C[C@@H](O)[C@@H](O)NC(=O)[C@@H]5[C@@H](O)[C@@H](C)CN5C(=O)[C@H]([C@H](O)CC(N)=O)NC(=O)[C@H]([C@H](O)[C@@H](O)c5ccc(O)c(OS(=O)(=O)O)c5)NC(=O)[C@@H]5C[C@@H](O)CN5C(=O)[C@H]([C@@H](C)O)NC4=O)cc3)no2)cc1 [MICAFUNGIN] (X1-[Orn(4R-OH,5R-OH)]T[Hyp][hTyr(3S-OH,4S-OH,3'-OSO3H)][Gln(3R-OH)][Pro(3S-OH,4S-Me)]; lactam 1-C)
log10cfu [1]: 4.25 | log10cfu [2]: 4.69 | log10cfu [4]: 4.18 | log10cfu [7]: 3.26 | MFC [10]: > 16 µg/mL | log10cfu [11]: 5.47 | log10cfu [12]: 2.62 | Activity [14]: 2 µg/mL | log10cfu [15]: 3.58 | log10cfu [16]: 3.97 | MFC [17]: 2 µg/mL (≈ 1.57 µM) | log10cfu [18]: 4.79 | MFC [22]: > 16 µg/mL | log10cfu [24]: 6.33 | MFC [26]: > 16 µg/mL | log10cfu [28]: 6.47 | log10cfu [29]: 3.23 | MFC [31]: 4 µg/mL (≈ 3.15 µM) | MFC [32]: > 16 µg/mL

Reference: ChEMBL document CHEMBL1649289, “Paradoxical growth of Candida dubliniensis does not preclude in vivo response to echinocandin therapy” (2009)
